An excerpt weighted towards active compounds, which were near 1.7% of everything screened.
C2C12 statin = suppressors of statin myotoxicity in C2C12 myotubes, primary screen, cell-based, single point, plate reader | 330,000 compounds, 0.78% hits | rescue of ATP level, % at 7.49 µM | AID 602340, 2012 | C2C12 myotubes + simvastatin, ATP luminescence, 48 h; scaled: DMSO 0, geranylgeraniol control 100;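 active = mean ATP rescue above about 67%, or every replicate alone reaching that limit, limit read from the data, passing the limit was not always enough; inconclusive = no clear call, values can overlap the other calls; inactive = mean under the limit and some replicate under it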;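 also: myotubes were challenged with 10 µM simvastatin during compound exposure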
SR-BI DiI inh = inhibitors of SR-BI mediated HDL lipid uptake, primary screen, ldlA[mSR-BI] cells, fluorescence, single point; 320,000 compounds, 0.96% hits; Scavenger receptor class B member 1 (Mus musculus), Q61009; ldlA[mSR-BI] CHO cells, DiI-HDL uptake fluorescence, 3 h; inhibition, % at 12.5 µM;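 active = mean replicate inhibition of at least 70% and a set share of replicates each scoring 70 or more; inconclusive = meets just one of the two criteria; inactive = fails both criteria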
Target sequence (Q61009 whole entry, looked up): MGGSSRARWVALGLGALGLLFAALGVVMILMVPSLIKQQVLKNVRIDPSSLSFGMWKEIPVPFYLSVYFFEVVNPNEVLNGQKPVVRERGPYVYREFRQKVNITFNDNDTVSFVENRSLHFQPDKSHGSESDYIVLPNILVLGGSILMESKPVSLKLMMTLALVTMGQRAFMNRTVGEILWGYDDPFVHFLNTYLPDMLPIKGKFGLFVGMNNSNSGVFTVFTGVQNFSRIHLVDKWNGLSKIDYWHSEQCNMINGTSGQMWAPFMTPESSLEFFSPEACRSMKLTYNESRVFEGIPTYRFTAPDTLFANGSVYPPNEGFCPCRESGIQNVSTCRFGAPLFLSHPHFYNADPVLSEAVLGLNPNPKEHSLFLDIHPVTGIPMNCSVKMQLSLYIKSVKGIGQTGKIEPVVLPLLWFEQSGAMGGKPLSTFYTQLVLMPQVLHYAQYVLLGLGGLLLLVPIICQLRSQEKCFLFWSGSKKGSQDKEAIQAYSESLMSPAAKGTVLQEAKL
Vif imaging = HIV Vif self-association inhibitors, primary screen, imaging, HEK293T, single point. HEK293T cells, Vif self-association by quenched fluorescence, 24 h. inhibition, % at 7.49 µM. 340,000 compounds, 0.35% hits; in the data active = inhibition above about 50%, passing the limit was not always enough; inconclusive = no clear call, values can overlap the other calls; inactive = below about 31%
SR-BI uptake up = activators of SR-BI mediated DiI-HDL uptake, primary screen, ldlA[mSR-BI] CHO cells, DiI fluorescence. activation, % at 12.5 µM. 3 h; 100 = double the neutral-control signal. 320,000 compounds, 0.096% hits;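 active = mean replicate activation of at least 60% and every replicate at or above 60%; inconclusive = mean or all-replicate condition met, but not both; inactive = mean below 60% and not all replicates reaching 60%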
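System: CHO ldlA[mSR-BI] cells / Medium: HEPES-buffered (25 mM, pH 7.4) F12 plus 0.5% BSA / Probe or stimulus: labelled HDL, 10 µg/mL / Doses: single compound concentration, delivered by pin transfer / Schedule: 3 h, 37 °C / Measured by: DiI fluorescence, bottom read / Measure: cell-associated DiI fluorescence as measure of HDL uptake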
DiI quench = DiI fluorescence quenching in cell-free counter-screen | AC50, µM (top dose mostly 35 µM) | cell-free DiI-HDL fluorescence quenching, 30 min | 470 compounds, 20% hits | shares compounds with SR-BI DiI inh;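 active = quenching, a falling signal, with AC50 below a set limit tied to the top valid dose, actives reach about 32 µM in these data; inconclusive = no clear call, values can overlap the other calls; inactive = rising signal, and the rest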
Large screens that a line does not name were inactive (follow-up assays come after a bar, where shown).

CCN1[C@@H]2Cn3c(ccc(-c4cccc(OC)c4)c3=O)[C@H]1[C@@H](C(=O)OC)[C@@H]2CO	none (no result: SR-BI DiI inh, Vif imaging, SR-BI uptake up)
OC1(c2ccc(F)cc2)CCNC1 (configuration not stated)	Vif imaging 82
COc1ccc(Cn2c(N)c(C(=O)NCc3ccco3)c3nc4ccccc4nc32)cc1	C2C12 statin 74
COC(=O)[C@@H]1N[C@@H]2c3ccc(C4=CCCC4)c(=O)n3C[C@@H]2[C@H]1CO	none (no result: SR-BI DiI inh, Vif imaging, SR-BI uptake up)
CC(C)CC#Cc1ccc([C@@H]2[C@H](CO)N3CCCCN(C(=O)Cc4ccccn4)C[C@@H]23)cc1	none (no result: SR-BI DiI inh, Vif imaging, SR-BI uptake up)
CCCCC1(CCO)C(=O)NC(=S)NC1=O	none
O=C(Nc1ccc2c(c1)OCO2)c1cn(Cc2ccc(F)cc2)nn1	Vif imaging 53
COC(=O)C1=C(c2ccc(OC(F)(F)F)cc2)C[C@@H]2CC[C@H]1N2C(=O)NCCNC(C)=O	none
C=C1N2CCC(CC2)C1(O)c1ccc(C)c(C)c1 (configuration not stated)	Vif imaging 51
COC(=O)C1=C(c2ccc(F)cc2OCc2ccccc2)C[C@@H]2CC[C@H]1N2C(=O)NCc1ccc(OC)cc1	C2C12 statin 84
OC1C2CN3CN(C2)CC1(c1ccccc1)C3 (configuration not stated)	none (no result: SR-BI DiI inh, SR-BI uptake up)
CCN(CC)C(=O)c1ccc(NC(=O)c2cccc(F)c2)cc1	none
O=C(Cc1ccccc1)OCn1nnc2ccccc2c1=O	Vif imaging 140
CNC1(c2ccc(F)cc2)CCCCC1	SR-BI DiI inh inconclusive (no result: C2C12 statin) | DiI quench inactive
CCCCCCn1c(O)c(/C=N/N2CCCCCC2)c(=O)[nH]c1=O	SR-BI uptake up 151 (no result: C2C12 statin)
COc1cc(C(O)CNC(C)C)cc(F)c1OC (configuration not stated)	Vif imaging 55
N#Cc1ccc(-c2ccc([C@H]3[C@H](CO)N4CCCCN(C(=O)Cc5ccccc5)C[C@@H]34)cc2)cc1	none (no result: SR-BI DiI inh, Vif imaging, SR-BI uptake up)
COC(=O)C1=C(c2ccc(F)cc2OCc2ccccc2)C[C@@H]2CC[C@H]1N2C(=O)NCc1cccc(OC)c1	none
COc1cc2c(cc1OC)-c1c3c(cc4c1[C@@H](C2)N(C)CC4)OCO3	none
COc1ccc(CCn2c(O)c(/C=N/N3CCCCC3)c(=O)[nH]c2=O)cc1OC	none (no result: C2C12 statin)
COC(=O)[C@H]1[C@H](CO)[C@H]2Cn3c(ccc(C4=CCCCC4)c3=O)[C@@H]1N2Cc1cccnc1	none (no result: SR-BI DiI inh, Vif imaging, SR-BI uptake up)
O=c1cccc2n1CC1CC2CN(S(=O)(=O)c2cc(Cl)ccc2Cl)C1 (configuration not stated)	none | DiI quench inactive
O=C1NC(=O)C(=Cc2cc([N+](=O)[O-])ccc2N2CCCCC2)C(=O)N1	Vif imaging 59
CC(=O)OC1(C)CC(C)C(=O)C(C(O)CC2CC(=O)NC(=O)C2)C1 (configuration not stated)	C2C12 statin 83
COc1cc(C(O)CN)ccc1O (configuration not stated)	none
CCN(CC)C(=O)c1ccc(NC(=O)c2ccc3c(c2)NC(=O)CS3)cc1	SR-BI DiI inh 72 (no result: C2C12 statin)
O=C(O)[C@H]1[C@H](CO)[C@H]2Cn3c(ccc(-c4cncnc4)c3=O)[C@@H]1N2C(=O)NC1CCCC1	none (no result: SR-BI DiI inh, Vif imaging, SR-BI uptake up)
CN1CCN(c2ccc([N+](=O)[O-])c(N3CCCCC3)c2)CC1	none
N#Cc1ccc(Nc2nc(-c3ccc(O)cc3O)cs2)cc1C(F)(F)F	SR-BI DiI inh 103 | DiI quench 4.3µM
COC(=O)[C@@H]1[C@@H](CO)[C@@H]2Cn3c(ccc(C4=CCCC4)c3=O)[C@H]1N2C(=O)CC1CC1	none (no result: SR-BI DiI inh, Vif imaging, SR-BI uptake up)
O=C(Cn1ncc2c3ccccc3n(Cc3cccc(Cl)c3)c2c1=O)N1CCC2(CC1)OCCO2	Vif imaging 56
C[CH2][Hg][S]c1ccccc1C(=O)O	SR-BI DiI inh 106
CC(Cc1ccc(O)cc1)NCC(O)c1cc(O)cc(O)c1 (configuration not stated)	Vif imaging 90
O=C(O)[C@@H]1[C@@H](CO)[C@@H]2Cn3c(ccc(-c4ccccc4)c3=O)[C@H]1N2CC1CCCCC1	none (no result: SR-BI DiI inh, Vif imaging, SR-BI uptake up)
Nc1ccc(C2(c3ccc(N)cc3)CCCCC2)cc1	none
COC(=O)[C@@H]1[C@@H](CO)[C@@H]2Cn3c(ccc(/C=C/c4ccccc4)c3=O)[C@H]1N2CC1CCCC1	none (no result: SR-BI DiI inh, Vif imaging, SR-BI uptake up)
O=C(Cc1ccccc1)OCC(=O)c1ccc(F)cc1	Vif imaging 87
CCCNC(=O)[C@H]1[C@H](CO)[C@H]2Cn3c(cccc3=O)[C@H]2N1C	none (no result: SR-BI DiI inh, Vif imaging, SR-BI uptake up)
O=c1c2ccccc2nc(-c2ccco2)n1-c1ccccn1	C2C12 statin 120
C[C@@H]1C[C@@H]([C@H](O)CC2CC(=O)NC(=O)C2)C(=O)[C@@H](C)C1	C2C12 statin 173
COc1cc2c(cc1OC)-c1c(OC)c(OC)cc3c1C(C2)N(C)CC3 (configuration not stated)	SR-BI DiI inh 76
C=C1N2CCC(CC2)C1(O)c1ccc(C)cc1 (configuration not stated)	none
Nc1c(C(=O)NCc2ccco2)c2nc3ccccc3nc2n1Cc1ccccc1	none (no result: C2C12 statin)
CC12CN3CN(C1)CC(c1ccccc1)(C3)C2=O	C2C12 statin 102
CC(C)COC(=O)c1ccccc1C(=O)OCC(C)C	none
COC(=O)[C@H]1[C@H](CO)[C@H]2Cn3c(ccc(/C=C/c4ccccc4)c3=O)[C@@H]1N2C(=O)C1CCC1	none (no result: SR-BI DiI inh, Vif imaging, SR-BI uptake up)
CCCn1c(C)c(C(=O)c2cccc3ccccc23)c2ccccc21	SR-BI DiI inh 82
COC(=O)[C@@H]1[C@@H](CO)[C@@H]2Cn3c(ccc(-c4ccncc4)c3=O)[C@H]1N2S(=O)(=O)c1ccccc1C	none (no result: SR-BI DiI inh, Vif imaging, SR-BI uptake up)
Cc1c(C(=O)c2ccccc2)c2ccccc2n1C	none (no result: C2C12 statin)
O=C(O)[C@@H]1[C@@H](CO)[C@@H]2Cn3c(ccc(C4=CCCCC4)c3=O)[C@H]1N2CCc1ccccc1	none (no result: SR-BI DiI inh, Vif imaging, SR-BI uptake up)
CCCCC1(CN2CCCC2=O)C(=O)NC(=O)NC1=O	C2C12 statin 106
O=C(O)[C@H]1[C@H](CO)[C@H]2Cn3c(ccc(-c4ccccc4F)c3=O)[C@@H]1N2C(=O)Nc1ccccc1	none (no result: SR-BI DiI inh, Vif imaging, SR-BI uptake up)
O=C(CN1CCN(Cc2ccc(Cl)cc2)C1=O)N1CCC2(CC1)OCCO2	C2C12 statin 87
COC(=O)C[C@@H]1CC[C@H]2NC[C@H](O)COC[C@@H]2O1	none (no result: SR-BI DiI inh, Vif imaging, SR-BI uptake up)
COc1cc(/C=C/[N+](=O)[O-])ccc1O	SR-BI uptake up 81
CN1CCCN(c2ccc([N+](=O)[O-])nc2)CC1	Vif imaging 52 (no result: SR-BI DiI inh, SR-BI uptake up)
Cc1ccc(C2=NCC(=O)N(CC(=O)N3CCCCC3)c3sc(C)c(C)c32)cc1	SR-BI DiI inh 88
COC(=O)C1=C(c2ccc(F)cc2OCc2ccccc2)C[C@@H]2CC[C@H]1N2C(=O)NCc1ccc(Br)cc1	C2C12 statin 76
COC(=O)C1=C(c2ccc(OC(F)(F)F)cc2)C[C@@H]2CC[C@H]1N2C(=O)NCCOc1ccc(OC)cc1	C2C12 statin 128
CCCN1[C@@H]2c3ccc(-c4ccccc4)c(=O)n3C[C@H]1[C@H](CO)[C@H]2C(=O)OC	none (no result: SR-BI DiI inh, Vif imaging, SR-BI uptake up)
